NPY Y2 blocker: antagonists of human neuropeptide Y receptor Y2 | 140,000 tested, 0.99% active | NPY-Y2 expressing cells, antagonist mode | P49146 | inhibition, % at 2.7 µM; in the data active means inhibition above about 17%;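 further: 0% = vehicle with agonist challenge and 100% = reference antagonist with challenge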
Target sequence (P49146 whole entry, looked up): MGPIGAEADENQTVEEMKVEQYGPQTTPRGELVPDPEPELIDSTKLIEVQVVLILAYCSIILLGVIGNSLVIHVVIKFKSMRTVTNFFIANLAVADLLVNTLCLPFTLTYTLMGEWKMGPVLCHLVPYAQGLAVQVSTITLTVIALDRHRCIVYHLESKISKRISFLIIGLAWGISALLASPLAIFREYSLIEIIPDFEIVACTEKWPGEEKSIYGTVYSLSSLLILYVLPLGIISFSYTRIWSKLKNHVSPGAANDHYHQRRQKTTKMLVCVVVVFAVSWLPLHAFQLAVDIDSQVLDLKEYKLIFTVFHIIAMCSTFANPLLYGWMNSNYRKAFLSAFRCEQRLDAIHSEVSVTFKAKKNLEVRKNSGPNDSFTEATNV
EP2 modulator: EP2 receptor (human) modulation; EP2-expressing cells, cAMP HTRF FRET, PGE2 co-stimulation; induction, % at 25 µM; 260,000 tested, 0.83% active;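 active means compounds whose cAMP rise, as percent of the full-agonist control response, exceeds 60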;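 further: rat C6 glioma line stably carrying human EP2 under a CMV promoter; the protocol text gives 20 µM as final concentration; 100% = response of wells given 1 µM PGE2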
NPY-Y1 PAM-ag: potentiators or agonists of human neuropeptide Y receptor Y1 | NPY-Y1 expressing cells, potentiator/agonist activation | activation, % at 3.6 µM | 220,000 tested, 0.37% active | AID 1304; in the data active means activation above about 33%, passing the limit was not always enough;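 further: cells stimulated with NPY at EC10 then isoproterenol at EC100; 0% = low agonist plus stimulus and 100% = saturating agonist plus stimulus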
NPY2 pot ag: potentiates or activates human NPY-Y2 receptor; P49146; cells expressing NPY-Y2, potentiator/agonist read-out; activation, % at 3.6 µM; 220,000 tested, 0.45% active; AID 1359; in the data active means activation above about 27%;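 further: cells stimulated with NPY near EC25 plus isoproterenol at EC100; 0% = vehicle plus submaximal agonist and 100% = vehicle plus saturating agonist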
NPY-Y1 antag: blocks the human neuropeptide Y Y1 receptor; 200,000 tested, 1% active; inhibition, % at 3.6 µM; P25929; AID 1040; HEK293-CNG Y1 cells, membrane potential fluorescence; NPY at EC95, then isoproterenol;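 active means inhibition above the campaign mean inhibition of all tested compounds plus 3 SD, cut at about 20% in these data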;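 further: 0% = DMSO wells given NPY plus isoproterenol and 100% = isoproterenol alone without NPY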
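material = HEK293 cells with Y1 receptor plus CNG channel | also added = NPY 25 nM then isoproterenol 1 µM plus Ro 20-1724 25 µM | schedule = dye 3 h, compound 60 min room temperature, stimulation 45 min | measured by = membrane potential fluorescence | benchmarks = high control isoproterenol alone, low control NPY with isoproterenol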
EP2 antag: inhibitors of human EP2 prostaglandin E2 receptor | P43116 | C6 glioma cells expressing human EP2, cAMP TR-FRET; cells stimulated with saturating PGE2 | inhibition, % at 25 µM | 260,000 tested, 0.52% active;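 active means percent inhibition above 40 after rounding to a whole number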;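 further: rat C6 glioma host cells with rolipram phosphodiesterase inhibitor present; the protocol text gives 20 µM as final concentration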
EP2 confirm: human EP2 receptor cAMP induction, negative in counter-screens; shares compounds with EP2 modulator; C6 glioma EP2 cells, cAMP HTRF induction; plus low (about EC15) PGE2 agonist; calls only at 20 µM (by protocol); 1,300 tested, 47% active;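 active means cAMP induction above 50% in the main assay while under 30% in all four parallel counter assays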;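 further: rat C6 glioma cells stably expressing human EP2 receptor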
An asterisk follows results filed as active. Shown are actives, neighbours in structure and some others; about 2.8% of the full set was active somewhere.

What do the screens show for `O=C(COC(=O)c1ccc2c(c1)C(=O)N(Cc1ccncc1)C2=O)Nc1ccccc1[N+](=O)[O-]`?
NPY Y2 blocker: 1; EP2 modulator: 16; NPY-Y1 PAM-ag: -8; NPY2 pot ag: 4; NPY-Y1 antag: -3; EP2 antag: 8

What do the screens show for `CCC(C)(C)NC(=O)CN(C(=O)CCC(=O)Nc1nccs1)c1ccc(C)c(C)c1`?
EP2 modulator: 20; EP2 antag: 12

How did CC(C)NCC(O)COc1cccc2ccccc12 (centres undefined) do in these assays?
EP2 modulator: -3; EP2 antag: 6

What do the screens show for `COc1cccc(OC)c1C(=O)Nc1cc(-c2nc3ncccc3o2)ccc1C`?
EP2 modulator: -38; EP2 antag: 11

Results for c1cncc(-c2nc(N3CCCCCC3)c3ccccc3n2)c1 ?
NPY Y2 blocker: 10; EP2 modulator: 74*; NPY-Y1 PAM-ag: 1; NPY2 pot ag: -5; NPY-Y1 antag: 8; EP2 confirm: active

Results for CCn1c(=S)[nH]c2c(c1=O)C(C)(C)Cc1ccccc1-2 ?
EP2 modulator: 66*; NPY-Y1 PAM-ag: -7; NPY2 pot ag: 0; NPY-Y1 antag: 8; EP2 antag: 21; EP2 confirm: inactive

How did CCCCc1nc2sc3c(SCC(=O)NCc4ccco4)ncnc3c2c2c1CCC2 do in these assays?
NPY Y2 blocker: 1; EP2 modulator: 68*; NPY-Y1 PAM-ag: -4; NPY2 pot ag: 2; NPY-Y1 antag: -2; EP2 antag: 10; EP2 confirm: inactive

What do the screens show for `Clc1ccc(Cl)c(Nc2ccnc(SCc3ccccc3)n2)c1`?
EP2 modulator: 62*; EP2 antag: 36; EP2 confirm: inactive

What do the screens show for `CC1CN(c2nc3ccccc3cc2-c2ccccc2)CC(C)O1` (centres undefined)?
EP2 modulator: 67*; NPY-Y1 PAM-ag: -15; NPY2 pot ag: -4; NPY-Y1 antag: 15; EP2 antag: 5; EP2 confirm: active

How did COC(=O)c1c(NC(=O)c2ccc(Br)s2)sc2c1CCC2 do in these assays?
NPY Y2 blocker: 3; EP2 modulator: 67*; NPY-Y1 PAM-ag: -1; NPY2 pot ag: 13; NPY-Y1 antag: 2; EP2 antag: 9; EP2 confirm: inactive

Results for CC1CCCN(C(=O)CSc2cnc3ccccc3n2)C1 (centres undefined) ?
NPY Y2 blocker: 8; EP2 modulator: 68*; NPY-Y1 PAM-ag: -16; NPY2 pot ag: -13; NPY-Y1 antag: 1; EP2 antag: 16; EP2 confirm: inactive

What do the screens show for `COc1cccc(CN2CCN(CC(=O)N3CCc4ccccc43)[C@@H](C)C2)c1`?
EP2 modulator: -6

What do the screens show for `O=C(Nc1sc2c(c1C(=O)O)CCCCC2)c1ccco1`?
NPY Y2 blocker: 1; EP2 modulator: -4; NPY-Y1 PAM-ag: -7; NPY2 pot ag: -5; NPY-Y1 antag: 15; EP2 antag: 7

Results for Cc1nn(-c2ccccn2)c2nc(-c3cccs3)cc(C(=O)NCc3ccco3)c12 ?
NPY Y2 blocker: 4; EP2 modulator: 23; NPY-Y1 PAM-ag: 3; NPY2 pot ag: -2; NPY-Y1 antag: 17; EP2 antag: 30

How did Cc1cccc(-n2c(CCn3nc(C)c([N+](=O)[O-])c3C)n[nH]c2=S)c1 do in these assays?
NPY Y2 blocker: 0; EP2 modulator: 61*; NPY-Y1 PAM-ag: -4; NPY2 pot ag: -4; NPY-Y1 antag: -2; EP2 antag: 11; EP2 confirm: inactive

How did COc1cc(C2=NOC(C(=O)NCc3ccc(F)cc3)C2)cc(OC)c1OC (centres undefined) do in these assays?
NPY Y2 blocker: 5; EP2 modulator: 10; NPY-Y1 PAM-ag: -26; NPY2 pot ag: -23; NPY-Y1 antag: 16

Results for Cc1ccc2c(c1)cc(CN(C(=O)Nc1ccccc1)C1CCCCC1)c1nnnn12 ?
EP2 modulator: -2; EP2 antag: 11

How did CCOC(=O)c1c(NC(=O)c2ccc(Br)o2)sc(C)c1CC do in these assays?
NPY Y2 blocker: 2; EP2 modulator: 74*; NPY-Y1 PAM-ag: -14; NPY2 pot ag: -7; NPY-Y1 antag: 12; EP2 antag: 5; EP2 confirm: active

How did O=C(Cn1nc(-c2ccoc2)oc1=O)N1CCc2ccccc21 do in these assays?
EP2 modulator: -14

Results for C=C(C)COc1ccc2c(c1)CC[C@@H]1[C@H]3C/C(=N/O)C(=O)[C@]3(C)CC[C@@H]21 ?
EP2 modulator: 63*; EP2 antag: 30; EP2 confirm: inactive

Results for COc1ccccc1-c1nnc2n1N=C(c1ccc(O)c(O)c1)CS2 ?
NPY Y2 blocker: 3; EP2 modulator: -5; NPY-Y1 PAM-ag: 0; NPY2 pot ag: -19; NPY-Y1 antag: 5; EP2 antag: 4

How did CCCCCCn1c(COc2ccccc2F)nnc1SCC(=O)N1c2ccccc2NC(=O)C1(C)C do in these assays?
NPY Y2 blocker: 5; EP2 modulator: 64*; NPY-Y1 PAM-ag: -1; NPY2 pot ag: -13; NPY-Y1 antag: 10; EP2 antag: 11; EP2 confirm: inactive

How did O=C(CC(Sc1ccccc1)c1cccs1)c1ccco1 (centres undefined) do in these assays?
NPY Y2 blocker: 4; EP2 modulator: 89*; NPY-Y1 PAM-ag: 9; NPY2 pot ag: 10; NPY-Y1 antag: -1; EP2 antag: 12; EP2 confirm: inactive

What do the screens show for `Cc1ccc(Cl)cc1N1CCN(CC(=O)Nc2ccccc2Br)CC1`?
EP2 modulator: -55; EP2 antag: 10

What do the screens show for `Cc1cc2c(C)nc(-c3ccccc3)nc2o1`?
NPY Y2 blocker: 2; EP2 modulator: 10; NPY-Y1 PAM-ag: -78; NPY2 pot ag: 2; NPY-Y1 antag: 6; EP2 antag: 10

Results for C=C(C)Cn1c(SC)nc2c1c(=O)[nH]c(=O)n2C ?
EP2 modulator: 9; EP2 antag: 7

What do the screens show for `Cc1cc(C)c2nc(N3CCCN(C(=O)c4ccco4)CC3)c(C#N)cc2c1`?
NPY Y2 blocker: 4; EP2 modulator: 70*; NPY-Y1 PAM-ag: -5; NPY2 pot ag: -19; NPY-Y1 antag: 4; EP2 antag: 7; EP2 confirm: active

How did CCc1c(C)nc2ccc(Br)cc2c1SCCC#N do in these assays?
NPY Y2 blocker: 12; EP2 modulator: 65*; NPY-Y1 PAM-ag: -44; NPY2 pot ag: -22; NPY-Y1 antag: 13; EP2 antag: 12; EP2 confirm: inactive

Assay outcomes: PubChem BioAssay, several laboratories
